pKi: −log10 of the molar value.
Experiments:
[1] = Oral bioavailability; format: ADME, organism-based; settings: eutheria, in vivo
Summary of the method: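 Overnight-fasted male cynomolgus monkeys received 10 mg/kg orally by gastric tube, or 0.3 or 1.0 mg/kg intravenously. Saphenous vein blood was drawn into trisodium citrate before dosing and at several times up to 24 h. Plasma drug levels were measured by HPLC.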

[2] = target: Coagulation factor X (Homo sapiens, UniProt P00742); test: Inhibitory activity against Coagulation factor X (fXa)
Summary of the method: (§1)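 Chromogenic assay at room temperature in pH 8.4 buffer (0.1 M Tris, 0.2 M NaCl, 0.1% PEG-6000, 0.02% Tween20). For fXa, 4.5 nM enzyme with 200 μM S-2222; for thrombin, 1.1 nM enzyme with 100 μM S-2238 (final). Inhibitor and enzyme preincubated 10 min, then substrate added. p-Nitroaniline release read at 405 nm for 16 min. IC50 taken from initial velocities; apparent Ki scaled from IC50 ratios against a standard inhibitor's Ki from a double reciprocal plot.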

[3] = species: Homo sapiens; test: Concentration required to double the prothrombin time(PT) in human plasma was determined; format: functional
[4] = target: Prothrombin (Homo sapiens, UniProt P00734); test: Inhibitory activity against thrombin; summary of the method: as §1
[5] = target: Thrombin and coagulation factor X (Homo sapiens) (UniProt P00734+P00742); test: Selectivity for factor Xa (fXa) versus thrombin; format: protein assay
[6] = system: Monkey; test: Concentration required to double the prothrombin time (PT) in plasma of cynomolgus monkey

Sequence of Thrombin and coagulation factor X (Homo sapiens) (P00742 whole entry, looked up, other chains not shown): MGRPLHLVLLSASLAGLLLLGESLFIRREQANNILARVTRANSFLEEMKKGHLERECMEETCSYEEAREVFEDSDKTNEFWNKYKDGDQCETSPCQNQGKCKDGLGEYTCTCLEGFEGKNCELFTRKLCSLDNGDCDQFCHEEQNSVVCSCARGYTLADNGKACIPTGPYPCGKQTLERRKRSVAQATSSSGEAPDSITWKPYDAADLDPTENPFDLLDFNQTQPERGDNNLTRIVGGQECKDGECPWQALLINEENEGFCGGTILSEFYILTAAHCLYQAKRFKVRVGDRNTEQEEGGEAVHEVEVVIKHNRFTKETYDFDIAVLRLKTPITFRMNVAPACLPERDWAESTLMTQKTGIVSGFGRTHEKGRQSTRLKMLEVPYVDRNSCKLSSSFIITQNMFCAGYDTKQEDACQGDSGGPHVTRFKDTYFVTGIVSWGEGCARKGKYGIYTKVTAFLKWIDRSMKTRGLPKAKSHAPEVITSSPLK
Sequence of Coagulation factor X (P00742 41-179 limits assumed): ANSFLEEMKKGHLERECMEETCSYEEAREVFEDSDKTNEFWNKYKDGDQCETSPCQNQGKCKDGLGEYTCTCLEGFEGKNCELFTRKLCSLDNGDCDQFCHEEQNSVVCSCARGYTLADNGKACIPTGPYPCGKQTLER
Sequence of Coagulation factor X (P00742 235-488 limits assumed): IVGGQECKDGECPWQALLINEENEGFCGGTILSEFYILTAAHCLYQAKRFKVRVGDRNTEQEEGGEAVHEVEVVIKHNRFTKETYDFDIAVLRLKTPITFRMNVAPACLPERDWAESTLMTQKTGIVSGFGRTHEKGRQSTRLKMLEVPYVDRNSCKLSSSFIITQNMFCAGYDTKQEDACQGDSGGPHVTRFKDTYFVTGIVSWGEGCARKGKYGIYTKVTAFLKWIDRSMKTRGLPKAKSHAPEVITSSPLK

Row | Structure (SMILES) | bioavailability [1] | pKi [2] | pKi [4] | Ratio [5] | PT [3] | PT [6]
1 | N=C(N)c1cccc(OCCNC(=O)c2ccccc2)c1 |  | 5.55 | 3.10 | 290 |  | 
2 | N=C(N)c1ccc(C(=O)N[C@H](COc2cccc(C(=N)N)c2)CC(=O)O)cc1 |  | 6.77 | < 2.82 | > 8800 |  | 
3 | N=C(N)c1cccc(OCCNC(=O)C2CCN(c3ccncc3)CC2)c1 |  | 6.54 | 3.00 | 3500 |  | 
4 | CC(=N)N1CCC(Oc2ccc(C(=O)NCCOc3cccc(C(=N)N)c3)cc2)CC1 |  | 6.77 | 3.36 | 2600 |  | 
5 | N=C(N)c1ccc(C(=O)NCCOc2cccc(C(=N)N)c2)cc1 |  | 6.66 | 3.15 | 3200 |  | 
6 | N=C(N)c1ccc(CCC(=O)O)c(OCCNC(=O)C2CCN(c3ccncc3)CC2)c1 | 6% | 7.37 | < 2.82 | > 35000 | 0.42 µM | 0.7 µM

These reach a higher pKi [2]. Values come first.

Row | bioavailability [1] | pKi [2] | pKi [4] | Ratio [5] | Structure (SMILES) | PT [3] | PT [6]
7 | 12% | 7.68 | 3.85 | 6700 | N=C(N)c1ccc(CC(=O)C(=O)O)c(OCCNC(=O)C2CCN(c3ccncc3)CC2)c1 | 0.22 µM | 0.22 µM
8 |  | 7.59 | 4.42 | 1500 | N=C(N)c1ccc(C(=O)NCCOc2cc(C(=N)N)ccc2CC(=O)C(=O)O)cc1 |  | 
9 |  | 7.74 | 3.17 | 38000 | N=C(N)c1ccc(CC(=O)C(=O)O)c(OC[C@@H](CC(=O)O)NC(=O)C2CCN(c3ccncc3)CC2)c1 |  | 
10 |  | 8.52 | 4.62 | 8000 | N=C(N)c1ccc(CC(=O)C(=O)O)c(OCCNC(=O)c2ccc(C(=O)N3CCCC3)cc2)c1 |  | 
11 | 12% | 7.96 | 3.27 | 49000 | CC(=N)N1CCC(Oc2ccc(C(=O)N[C@@H](COc3cc(C(=N)N)ccc3CC(=O)C(=O)O)CC(=O)O)cc2)CC1 | 0.38 µM | 0.38 µM
12 |  | 7.55 | < 2.82 | > 54000 | N=C(N)c1ccc(C(=O)N[C@@H](COc2cccc(C(=N)N)c2)CC(=O)O)cc1 |  | 
13 |  | 7.70 | 3.96 | 5500 | N=C(N)c1cccc(OCCNC(=O)c2ccc(C(=O)N3CCCC3)cc2)c1 |  | 
14 |  | 7.48 | < 2.82 | > 45000 | CC(=N)N1CCC(Oc2ccc(C(=O)NCCOc3cc(C(=N)N)ccc3CCC(=O)O)cc2)CC1 |  | 
15 |  | 7.70 | 4.28 | 2700 | CC(=N)N1CCC(Oc2ccc(C(=O)NCCOc3cc(C(=N)N)ccc3CC(=O)C(=O)O)cc2)CC1 | 0.2 µM | 0.12 µM

Source: ChEMBL document CHEMBL1145031, “Rational design, synthesis, and structure-activity relationships of novel factor Xa inhibitors: (2-substituted-4-amidinophenyl)pyruvic and -propionic acids” (J Med Chem, 2003)
